Assay results as given in ChEMBL document CHEMBL4406845, “Synthesis of benzotriazoles derivatives and their dual potential as α-amylase and α-glucosidase inhibitors in vitro: Structure-activity relationship, molecular docking, and kinetic studies” (Eur J Med Chem, 2019).

Columns and labels:
Alpha amylase = target: T1, Alpha amylase (Homo sapiens, UniProt P0DUB6); assay: Inhibition of alpha-amylase (unknown origin) using starch as substrate preincubated for 10 mins followed by substrate addition and measured after 10 mins by dinitrosalicylic acid reagent based assay
T1 sequence (P0DUB6 whole entry): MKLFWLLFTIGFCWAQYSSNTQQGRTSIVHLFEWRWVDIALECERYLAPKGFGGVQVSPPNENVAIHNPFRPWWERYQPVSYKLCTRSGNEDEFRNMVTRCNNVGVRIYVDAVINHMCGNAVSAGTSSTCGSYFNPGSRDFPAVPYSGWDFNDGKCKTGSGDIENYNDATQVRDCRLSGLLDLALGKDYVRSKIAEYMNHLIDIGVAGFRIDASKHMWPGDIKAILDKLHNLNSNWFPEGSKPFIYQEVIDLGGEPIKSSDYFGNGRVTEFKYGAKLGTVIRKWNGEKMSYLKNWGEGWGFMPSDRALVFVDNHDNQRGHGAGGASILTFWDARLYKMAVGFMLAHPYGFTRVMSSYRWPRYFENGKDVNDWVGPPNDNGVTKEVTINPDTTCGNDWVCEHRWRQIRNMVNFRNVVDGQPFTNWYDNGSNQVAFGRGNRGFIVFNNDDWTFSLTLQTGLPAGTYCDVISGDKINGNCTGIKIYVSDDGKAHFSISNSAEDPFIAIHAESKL

Alpha glucosidase = Alpha glucosidase (Homo sapiens, UniProt O43451+P10253+P14410+Q2M2H8); assay: Inhibition of alpha-glucosidase (unknown origin); assay type: protein assay
[1] = system: COc1ccc(C(=O)Cn2nnc3cc(C)c(C)cc32)cc1; assay: (§1) Competitive inhibition of alpha-amylase (unknown origin) assessed as substrate Vmax using p-nitrophenyl-R-D-maltoside as substrate incubated for 30 mins by ELISA-based Lineweaver-burk plot analysis; conditions: Homo sapiens
Procedure, shortened: (§2)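 Kinetics: inhibitor at 0.0625, 0.125, 0.3 and 0.4 mM crossed with p-nitrophenyl-R-D-maltoside at 0.1, 0.2, 0.4, 0.8 and 1.0 mM. Enzyme dissolved in deionized water, 0.2 mg/mL per well. PIPES buffer, pH 7.0, 30 min at 25 °C. Absorbance read on a plate reader. Vmax, Km, AICc and R² obtained by enzyme-kinetic graph fitting.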

[2] = system: COc1ccc(C(=O)n2nnc3ccccc32)cc1; assay: as §1; conditions: Homo sapiens; procedure, shortened: as §2
[3] = system: Cc1cc2nnn(CC(=O)c3ccc(Cl)c(Cl)c3)c2cc1C; assay: as §1; conditions: Homo sapiens; procedure, shortened: as §2
[4] = system: Cc1cc2nnn(CC(=O)c3ccc(Cl)cc3)c2cc1C; assay: as §1; conditions: Homo sapiens; procedure, shortened: as §2
[5] = system: O=C(Cn1nnc2ccccc21)c1ccc(Cl)cc1; assay: as §1; conditions: Homo sapiens; procedure, shortened: as §2
[6] = system: O=C(Cn1nnc2ccccc21)c1cccc(Br)c1; assay: as §1; conditions: Homo sapiens; procedure, shortened: as §2
[7] = system: O=C(c1ccc(F)cc1)n1nnc2ccccc21; assay: as §1; conditions: Homo sapiens; procedure, shortened: as §2
[8] = system: O=C(c1ccc([N+](=O)[O-])cc1)n1nnc2ccccc21; assay: as §1; conditions: Homo sapiens; procedure, shortened: as §2
[9] = system: O=C(c1cccc(Cl)c1)n1nnc2cc(Cl)c(Cl)cc21; assay: as §1; conditions: Homo sapiens; procedure, shortened: as §2
[10] = system: COc1ccc(C(=O)Cn2nnc3cc(C)c(C)cc32)cc1; assay: (§3) Competitive inhibition of alpha-amylase (unknown origin) assessed as substrate Km using p-nitrophenyl-R-D-maltoside as substrate incubated for 30 mins by ELISA-based Lineweaver-burk plot analysis; conditions: Homo sapiens; procedure, shortened: as §2
[11] = system: COc1ccc(C(=O)n2nnc3ccccc32)cc1; assay: as §3; conditions: Homo sapiens; procedure, shortened: as §2
[12] = system: Cc1cc2nnn(CC(=O)c3ccc(Cl)c(Cl)c3)c2cc1C; assay: as §3; conditions: Homo sapiens; procedure, shortened: as §2
[13] = system: Cc1cc2nnn(CC(=O)c3ccc(Cl)cc3)c2cc1C; assay: as §3; conditions: Homo sapiens; procedure, shortened: as §2
[14] = system: O=C(Cn1nnc2ccccc21)c1ccc(Cl)cc1; assay: as §3; conditions: Homo sapiens; procedure, shortened: as §2
[15] = system: O=C(Cn1nnc2ccccc21)c1cccc(Br)c1; assay: as §3; conditions: Homo sapiens; procedure, shortened: as §2
[16] = system: O=C(c1ccc(F)cc1)n1nnc2ccccc21; assay: as §3; conditions: Homo sapiens; procedure, shortened: as §2
[17] = system: O=C(c1ccc([N+](=O)[O-])cc1)n1nnc2ccccc21; assay: as §3; conditions: Homo sapiens; procedure, shortened: as §2
[18] = system: O=C(c1cccc(Cl)c1)n1nnc2cc(Cl)c(Cl)cc21; assay: as §3; conditions: Homo sapiens; procedure, shortened: as §2
[19] = system: CCCCOc1ccc(C(=O)n2nnc3ccccc32)cc1; assay: (§4) Non-competitive inhibition of alpha-glucosidase (unknown origin) assessed as substrate Vmax using p-nitrophenyl-R-D-maltoside as substrate incubated for 30 mins at 1 min interval by ELISA-based Lineweaver-burk plot analysis; assay type: protein assay; conditions: Homo sapiens
[20] = system: COc1ccc(C(=O)Cn2nnc3cc(C)c(C)cc32)cc1; assay: as §4; assay type: protein assay; conditions: Homo sapiens
[21] = system: Cc1cc(C(=O)n2nnc3ccccc32)cc(C)c1C; assay: as §4; assay type: protein assay; conditions: Homo sapiens
[22] = system: Cc1cc2nnn(C(=O)c3ccccc3)c2cc1C; assay: as §4; assay type: protein assay; conditions: Homo sapiens
[23] = system: Cc1ccc(C(=O)n2nnc3cc(Cl)c(Cl)cc32)cc1C; assay: as §4; assay type: protein assay; conditions: Homo sapiens
[24] = system: O=C(Cn1nnc2ccccc21)c1cccc([N+](=O)[O-])c1; assay: as §4; assay type: protein assay; conditions: Homo sapiens
[25] = system: O=C(Cn1nnc2ccccc21)c1ccccc1O; assay: as §4; assay type: protein assay; conditions: Homo sapiens
[26] = system: O=C(c1ccc(Br)cc1)n1nnc2ccccc21; assay: as §4; assay type: protein assay; conditions: Homo sapiens
[27] = system: O=C(c1cccc(Cl)c1)n1nnc2cc(Cl)c(Cl)cc21; assay: as §4; assay type: protein assay; conditions: Homo sapiens
[28] = system: CCCCOc1ccc(C(=O)n2nnc3ccccc32)cc1; assay: (§5) Non-competitive inhibition of alpha-glucosidase (unknown origin) assessed as substrate Km using p-nitrophenyl-R-D-maltoside as substrate incubated for 30 mins at 1 min interval by ELISA-based Lineweaver-burk plot analysis; assay type: protein assay; conditions: Homo sapiens
[29] = system: COc1ccc(C(=O)Cn2nnc3cc(C)c(C)cc32)cc1; assay: as §5; assay type: protein assay; conditions: Homo sapiens
[30] = system: Cc1cc(C(=O)n2nnc3ccccc32)cc(C)c1C; assay: as §5; assay type: protein assay; conditions: Homo sapiens
[31] = system: Cc1cc2nnn(C(=O)c3ccccc3)c2cc1C; assay: as §5; assay type: protein assay; conditions: Homo sapiens
[32] = system: Cc1ccc(C(=O)n2nnc3cc(Cl)c(Cl)cc32)cc1C; assay: as §5; assay type: protein assay; conditions: Homo sapiens
[33] = system: O=C(Cn1nnc2ccccc21)c1cccc([N+](=O)[O-])c1; assay: as §5; assay type: protein assay; conditions: Homo sapiens
[34] = system: O=C(Cn1nnc2ccccc21)c1ccccc1O; assay: as §5; assay type: protein assay; conditions: Homo sapiens
[35] = system: O=C(c1ccc(Br)cc1)n1nnc2ccccc21; assay: as §5; assay type: protein assay; conditions: Homo sapiens
[36] = system: O=C(c1cccc(Cl)c1)n1nnc2cc(Cl)c(Cl)cc21; assay: as §5; assay type: protein assay; conditions: Homo sapiens

Row | IC50 (Alpha amylase) | IC50 (Alpha glucosidase) | Compound | other results
1 | 5.38 µM | 5.29 µM | O=C(c1ccccc1)n1nnc2ccccc21 | –
2 | 5.4 µM | 5.6 µM | CCCCOc1ccc(C(=O)n2nnc3ccccc32)cc1 | –
3 | 5.72 µM | 5.63 µM | O=C(c1ccc(F)c(F)c1Cl)n1nnc2ccccc21 | –
4 | 4.77 µM | 4.79 µM | COc1ccccc1C(=O)n1nnc2ccccc21 | –
5 | 3.13 µM | 3.2 µM | O=C(c1ccc(Br)cc1)n1nnc2ccccc21 | –
6 | 4.3 µM | 4.42 µM | Cc1cccc(C(=O)n2nnc3ccccc32)c1 | –
7 | 5 µM | 5.23 µM | O=C(c1c(F)cccc1F)n1nnc2ccccc21 | –
8 | 4.73 µM | 4.8 µM | Cc1ccc(C(=O)n2nnc3ccccc32)cc1C | –
9 | 3.66 µM | 3.82 µM | Cc1ccc(C(=O)n2nnc3cc(Cl)c(Cl)cc32)cc1C | –
10 | 2.8 µM | 2.82 µM | O=C(c1ccc(F)cc1)n1nnc2ccccc21 | –
11 | 3.32 µM | 3.4 µM | Cc1cc2nnn(C(=O)c3ccccc3)c2cc1C | –
12 | 4.28 µM | 4.32 µM | Nc1cc(C(=O)n2nnc3ccccc32)ccc1Cl | –
13 | 4.12 µM | 4.23 µM | Cc1cc(C(=O)n2nnc3ccccc32)cc(C)c1C | –
14 | 2.92 µM | 2.97 µM | O=C(c1ccc([N+](=O)[O-])cc1)n1nnc2ccccc21 | –
15 | 4.08 µM | 4.1 µM | Cc1cc(C(=O)n2nnc3ccccc32)ccc1[N+](=O)[O-] | –
16 | 2.98 µM | 2.99 µM | COc1ccc(C(=O)n2nnc3ccccc32)cc1 | –

The remaining lines, values behind:

Row | Compound | IC50 (Alpha amylase) | IC50 (Alpha glucosidase) | other results
17 | Cc1ccc(C(=O)Cn2nnc3ccccc32)cc1 | 4.56 µM | 4.78 µM | –
18 | COc1ccc(C(=O)Cn2nnc3ccccc32)cc1 | 4.42 µM | 4.5 µM | –
19 | O=C(Cn1nnc2ccccc21)c1ccc(Cl)cc1 | 2.41 µM | 2.5 µM | –
20 | O=C(Cn1nnc2ccccc21)c1ccc(Br)cc1 | 2.76 to 4.35 µM | 2.79 to 4.41 µM | –
21 | Alpha amylase (Homo sapiens) (from UniProt P0DUB6) | – | – | Vmax [1]: 505 µM/min; Vmax [2]: 554 µM/min; Vmax [3]: 593 µM/min; Vmax [4]: 514 µM/min; Vmax [5]: 527 µM/min; Vmax [6]: 512 µM/min; Vmax [7]: 522 µM/min; Vmax [8]: 512 µM/min; Vmax [9]: 514 µM/min; Km [10]: 200 µM; Km [11]: 210 µM; Km [12]: 240 µM; Km [13]: 180 µM; Km [14]: 200 µM; Km [15]: 210 µM; Km [16]: 190 µM; Km [17]: 200 µM; Km [18]: 200 µM
22 | O=C(Cn1nnc2ccccc21)c1cccc(Br)c1 | 4.35 µM | 4.41 µM | –
23 | Cc1cc2nnn(CC(=O)c3ccccc3)c2cc1C | 3.53 µM | 3.41 µM | –
24 | Cc1cc2nnn(CC(=O)c3ccc(Cl)cc3)c2cc1C | 2.12 µM | 2.21 µM | –
25 | COc1ccc(C(=O)Cn2nnc3cc(C)c(C)cc32)cc1 | 2.51 µM | 2.6 µM | –
26 | O=C(Cn1nnc2ccccc21)c1ccc(Cl)c(Cl)c1 | 3.89 µM | 3.9 µM | –
27 | O=C(Cn1nnc2ccccc21)c1ccccc1O | 4.9 µM | 4.87 µM | –
28 | Cc1cc2nnn(CC(=O)c3ccccc3O)c2cc1C | 3.21 µM | 3.3 µM | –
29 | Alpha glucosidase (Homo sapiens) (from UniProt O43451+P10253+P14410+Q2M2H8) | – | – | Vmax [19]: 621 µM/min; Vmax [20]: 620 µM/min; Vmax [21]: 612 µM/min; Vmax [22]: 602 µM/min; Vmax [23]: 620 µM/min; Vmax [24]: 618 µM/min; Vmax [25]: 601 µM/min; Vmax [26]: 612 µM/min; Vmax [27]: 620 µM/min; Km [28]: 240 µM; Km [29]: 210 µM; Km [30]: 200 µM; Km [31]: 200 µM; Km [32]: 240 µM; Km [33]: 260 µM; Km [34]: 250 µM; Km [35]: 200 µM; Km [36]: 250 µM
30 | O=C(Cn1nnc2ccccc21)c1cccc([N+](=O)[O-])c1 | 4.02 µM | 4 µM | –
31 | Cc1cc2nnn(CC(=O)c3ccc(Cl)c(Cl)c3)c2cc1C | 2 µM | 2.04 µM | –
32 | O=C(Cn1nnc2ccccc21)c1ccc(-c2ccccc2)cc1 | 4.92 µM | 4.98 µM | –
33 | O=C(c1cccc(Cl)c1)n1nnc2cc(Cl)c(Cl)cc21 | 2.99 µM | 3 µM | –
34 | O=C(Cn1nnc2ccccc21)c1cccc(Cl)c1Cl | 3.51 µM | 3.47 µM | –
35 | O=C(Cn1nnc2ccccc21)c1ccccc1 | 4.89 µM | 4.91 µM | –
36 | O=C(c1ccccc1)n1nnc2cc(Cl)c(Cl)cc21 | 3.66 µM | 3.7 µM | –
